# An excerpt weighted towards active compounds, which were near 3.2% of everything screened.
# Ecoli rRNA inh – inhibitors of bacterial rRNA selective over humanized ribosomes; E. coli WT GFP vs humanized-ribosome RFP mutants, fluorescence, 24 h; active compounds read low; DMSO median 0, no signal -100; GFP signal change (wild-type ribosome), % (concentration not given with the values); 350,000 compounds, 1.6% hits; AID 720706;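 active = significant combined selectivity score with lowered wild-type GFP, culture density cut under 30%, mutant RFP and density less affected; inactive = any of these conditions unmet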
# PfHsp90 yeast 2 – growth inhibition of yeast expressing Plasmodium Hsp90; inhibition, % at 9.4 µM; 310,000 compounds, 0.32% hits; AID 504621; S. cerevisiae expressing PfHsp90, BacTiter-Glo ATP, 48 h; yeast lacking PDR1 and PDR3 efflux regulators;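 active = every replicate shows inhibition above about 80%, whatever the replicate mean, limit read from the data; inconclusive = mean inhibition reaches the set limit but some replicate falls short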;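 also: 0% = DMSO neutral controls and 100% = 20 µM radicicol positive controls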
# Cneo AK release – causes C. neoformans cell lysis | lysis activity, % at 15 µM | adenylate kinase release luminescence, 4 h; normalised: neutral wells 0, clomiphene wells 100 | 360,000 compounds, 0.2% hits | AID 651654;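 active = mean lysis activity across replicates of at least 80%, whatever share of replicates individually reach that level; inactive = mean lysis activity below 80%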
#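 Schedule: static 4 h at 37 °C with compound, 1 h detection; system: C. neoformans cells; benchmarks: Clomiphene as positive control; buffer or medium: fresh YPD medium; measure: luminescence rise reflecting yeast cell lysis; measured by: luminescent adenylate kinase detection reagent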
# S100A4 MyoIIA – S100A4-myosin IIA interaction inhibition; inhibition, % at 10.7 µM; AID 652163; P26447; 360,000 compounds, 0.14% hits; S100A4/TAMRA-MyoIIA peptide fluorescence polarization;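 active = mean inhibition of at least 70% across replicates, with every replicate also reaching that level; inconclusive = mean inhibition reaches 70% but some replicates fall short; inactive = mean inhibition below 70%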
# Target sequence (P26447 whole entry, looked up): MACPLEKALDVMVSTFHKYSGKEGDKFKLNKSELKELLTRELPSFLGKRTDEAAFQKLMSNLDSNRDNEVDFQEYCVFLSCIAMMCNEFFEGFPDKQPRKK
#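 Test system: S100A4 monomer protein; Medium: HEPES pH 7.2 with CaCl2, KCl, NaCl, DTT, Triton; Probe or stimulus: TAMRA-labelled myosin IIA heavy-chain peptide probe, 5 nM; Doses: one dose per compound; Times: polarization read 5 min after assay mix addition, stable 5–60 min; Benchmarks: neutral control DMSO, positive control TFP.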
# MLL AF4-AF9 inh – MLL-AF4/AF9 protein interaction inhibition; P42568; AlphaScreen, biotin-AF4 peptide binding to FLAG-AF9; inhibition, % at 10 µM; 350,000 compounds, 0.47% hits; AID 651704;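 active = every replicate reaching a set inhibition limit, whatever the replicate mean, cut at about 25% in these data; inconclusive = mean inhibition reaches that limit but some replicates miss it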;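 also: 0% = plate neutral control median and 100% = total signal loss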
# Target sequence (P42568 whole entry, looked up): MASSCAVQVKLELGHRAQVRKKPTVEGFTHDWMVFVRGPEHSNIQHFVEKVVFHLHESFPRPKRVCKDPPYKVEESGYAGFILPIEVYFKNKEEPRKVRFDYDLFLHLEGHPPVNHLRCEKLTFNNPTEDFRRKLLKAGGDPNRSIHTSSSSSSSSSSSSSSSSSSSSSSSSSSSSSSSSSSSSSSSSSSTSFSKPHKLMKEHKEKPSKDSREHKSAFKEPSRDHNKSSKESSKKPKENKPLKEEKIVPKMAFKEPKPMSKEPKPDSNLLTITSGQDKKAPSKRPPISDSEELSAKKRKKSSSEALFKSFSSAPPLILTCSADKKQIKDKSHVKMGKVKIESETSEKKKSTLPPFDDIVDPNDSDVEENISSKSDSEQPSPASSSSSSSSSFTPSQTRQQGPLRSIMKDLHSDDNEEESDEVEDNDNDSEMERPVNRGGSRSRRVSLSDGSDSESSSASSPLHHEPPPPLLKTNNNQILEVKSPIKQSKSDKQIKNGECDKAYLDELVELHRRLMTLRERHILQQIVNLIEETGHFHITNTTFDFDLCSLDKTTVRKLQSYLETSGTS
# DENV2 CPE – inhibitors of DENV2 cytopathic effect; DENV2-infected cells, cytopathic effect rescue, plate reader; CPE inhibition, % at 9.99 µM; 350,000 compounds, 1.7% hits; in the data active = CPE inhibition above about 20%, passing the limit was not always enough; inconclusive = no clear call, values can overlap the other calls; tested in BHK-21 cells;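 also: 0% = median of neutral control wells and 100% = median of positive control wells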
# * hit, by the source's call; u = inconclusive; x = not tested or not shown; + = active, no number.
SMILES,Ecoli rRNA inh,PfHsp90 yeast 2,Cneo AK release,S100A4 MyoIIA,MLL AF4-AF9 inh,DENV2 CPE
COc1ccc(S(=O)(=O)N(C)C[C@H]2Oc3ccc(NC(=O)Nc4ccc5c(c4)OCO5)cc3CC(=O)N([C@H](C)CO)C[C@H]2C)cc1,-3,x,3,-1,6,4
C[C@@H]1CCCCO[C@H](CN(C)CC2CC2)[C@@H](C)CN([C@H](C)CO)C(=O)c2cc(NS(=O)(=O)c3ccccc3)ccc2O1,2,x,3,2,0,-4
O=C(Nc1ccccc1)N1C[C@@H]2[C@H](c3ccccc31)[C@@H](CO)N2C(=O)Cc1ccccn1,-37*,x,-2,6,0,8
Cc1noc(C)c1S(=O)(=O)N(C)C[C@@H]1OCCCC[C@@H](C)Oc2ccc(NS(=O)(=O)c3ccc(Cl)cc3)cc2C(=O)N([C@@H](C)CO)C[C@H]1C,-4,x,3,9,0,36*
CC(NC(=O)c1ccc(CS(=O)(=O)c2ccc(Cl)cc2)o1)c1ccc2c(c1)OCCO2 (configuration not stated),-17*,-8,4,-3,8,5
Cc1ccccc1-c1ccccc1[C@H]1[C@@H](C#N)N(C(=O)c2ccccc2)[C@@H]1CO,x,x,x,11,7,3
C[C@H](CO)N1C[C@H](C)[C@H](CN(C)Cc2cccnc2)Oc2cc(C3=CCCC3)ccc2S1(=O)=O,-2,x,-1,16,1,28*
O=C(CS(=O)(=O)c1cn(CC(=O)N2CCCC2)c2ccccc12)Nc1ccccc1,1,0,0,-3,1,0
COCC(=O)Nc1cccc2ccccc12,x,24,x,x,x,x
CC(C)C#Cc1cnc2c(c1)C(=O)N([C@@H](C)CO)C[C@@H](C)[C@@H](CN(C)C(=O)c1ccc3c(c1)OCO3)O2,1,x,x,2,-3,11
Cc1c(Cl)cccc1N1C(=O)c2ccccc2C1=O,x,-1,-2,x,x,x
Cc1noc(C)c1S(=O)(=O)Nc1ccc2c(c1)C(=O)N([C@H](C)CO)C[C@H](C)[C@H](CN(C)Cc1ccncc1)O2,-3,x,91*,4,-3,2
Cc1ccc(N=Nc2cc(C)ccc2N)cc1,-53*,-39,x,-4,10,-4
O=C(Nc1nnc(-c2ccncc2)o1)c1ccccc1,-35*,7,x,-13,0,-2
C[C@H](CO)N1C[C@H](C)[C@@H](CN(C)C(=O)C2CCOCC2)Oc2ncc(C#CCc3ccccc3)cc2C1=O,1,x,86*,2,-2,x
O=C(Cc1ccc(Cl)cc1)Nc1cc(S(=O)(=O)N2CCOCC2)ccc1N1CCCC1,-26*,-48,x,-2,3,0
C[C@H]1CCCCO[C@H](CN(C)Cc2ccc(Cl)c(Cl)c2)[C@@H](C)CN([C@@H](C)CO)C(=O)c2cc(NS(=O)(=O)c3ccc(F)cc3)ccc2O1,-5,x,x,0,-1,22*
COc1ccc(CN(C)C[C@@H]2Oc3ccc(NS(=O)(=O)c4cccs4)cc3C(=O)N([C@@H](C)CO)C[C@H]2C)cc1,8,x,4,-20,-19,32*
Cc1cc(OC(C)C(=O)NCC(O)c2ccccc2)c2c(C)c(C)c(=O)oc2c1 (configuration not stated),-2,-5,2,-3,-2,1
O=C(NCc1ccccc1Cl)[C@H]1[C@H](CO)[C@H]2Cn3c(cccc3=O)[C@H]2N1C(=O)C1CCCC1,1,x,-4,-4,-5,-3
C[C@H]1CN([C@@H](C)CO)C(=O)c2cc(NC(=O)Nc3ccc(C(F)(F)F)cc3)ccc2O[C@H]1CN(C)Cc1ccncc1,x,x,2,8,2,21*
Cc1noc(C)c1NC(=O)N(C)C[C@@H]1Oc2ccc(NS(C)(=O)=O)cc2CC(=O)N([C@@H](C)CO)C[C@H]1C,5,x,2,x,x,4
O=C(NCc1ccccc1F)Nc1nnc([C@H]2C[C@H](O)[C@@H](CO)O2)s1,9,x,12,-1,0,3
CCCN(C)C[C@H]1OCCCC[C@@H](C)Oc2ccc(NC(=O)Nc3ccc(C(F)(F)F)cc3)cc2C(=O)N([C@H](C)CO)C[C@H]1C,0,x,0,2,8,-28
CC(C)c1ccc(NC2CCCN(C(=O)c3cccc(N4CCNC4=O)c3)C2)cc1 (configuration not stated),-12,12,-2,1,5,29*
SMILES,Ecoli rRNA inh,PfHsp90 yeast 2,Cneo AK release,S100A4 MyoIIA,MLL AF4-AF9 inh,DENV2 CPE
CC(=O)N(C)C[C@@H]1OCc2ccccc2-c2c(n(C)c3ccccc23)C(=O)N([C@@H](C)CO)C[C@H]1C,0,x,1,-1,-6,6
CC(=O)Nc1ccc(Nc2ncnc(N)c2[N+](=O)[O-])cc1,3,-14,x,3,50*,1
COc1ccc(NC(=O)Nc2ccc3c(c2)CC(=O)N([C@@H](C)CO)C[C@@H](C)[C@@H](CN(C)S(=O)(=O)c2ccc(F)cc2)O3)cc1,5,x,-2,-39,2,29*
Cc1cc(O)c(C(C)C)cc1N=Nc1ccccc1C(=O)O,13,-3,3,-20,-8,1
COc1ccc2c3c([nH]c2c1)[C@H](CO)N(C(=O)Nc1ccc(F)cc1)CC31CN(Cc2ccccc2OC)C1,-60,x,x,x,x,x
Cc1ccc(S(=O)(=O)Nc2cccc3c2O[C@@H](CN(C)S(=O)(=O)c2ccc(Cl)cc2)[C@@H](C)CN([C@@H](C)CO)C3=O)cc1,-1,x,x,18,-2,21*
COc1ccc2c3c(n(C)c2c1)[C@@H](CO)N(CC1CC1)CC31CN(Cc2ccc(F)cc2)C1,1,x,x,-6,30*,-1
O=C(NCC[C@H]1CC[C@H](NC(=O)C2CCC2)[C@H](CO)O1)Nc1ccc(Cl)cc1,-18,x,-3,4,5,0
O=C(Nc1nccs1)[C@@H]1[C@@H](CO)[C@@H]2Cn3c(cccc3=O)[C@H]1N2C(=O)C1CCCCC1,7,x,x,10,-4,10
CN1CCc2cccc3c2[C@@H]1Cc1ccc(O)c(O)c1-3,x,23,-1,17,26*,x
C[C@@H]1CN([C@@H](C)CO)C(=O)c2cccc(NC(=O)Nc3ccc(C(F)(F)F)cc3)c2O[C@H]1CN(C)C(=O)Nc1ccc2c(c1)OCO2,-4,x,4,x,x,-4
C[C@H]1CN([C@@H](C)CO)C(=O)c2cc(NC(=O)Nc3ccccc3)ccc2O[C@H]1CN(C)C(=O)Nc1ccc2c(c1)OCO2,-1,x,x,x,x,x
O=S(=O)(c1cccs1)N1CCCCN2[C@@H](CO)[C@@H](c3ccc(Br)cc3)[C@@H]2C1,-8,x,-2,11,3,1
CCC1C/C(=C\c2cccnc2)C(=O)/C(=C/c2cccnc2)C1 (configuration not stated),-57,100*,x,-1,5,-10
COc1ccc(C2(C)NC(=O)N(CC(=O)c3cc(C)n(C4CC4)c3C)C2=O)cc1 (configuration not stated),2,13,-1,-5,0,37*
C[C@H](CO)N1C[C@H](C)[C@@H](CN(C)Cc2ccc(C(F)(F)F)cc2)Oc2ccc(NS(C)(=O)=O)cc2C1=O,-1,x,0,-1,-4,0

# Assay outcomes deposited in PubChem BioAssay by Broad Institute.
